This is a sample that favours compounds with a hit; in the whole collection about 9.2% have one here.
ERb coact inh – blocks coactivator binding to human estrogen receptor beta | 1.3% of 86,000 active | TR-FRET ER-beta LBD / SRC1-Cy5 peptide binding; receptor agonist-loaded with 1 µM estradiol | inhibition, % at 25.6 µM | Q92731;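 active = compounds whose percent inhibition of the receptor-coactivator binding signal exceeds about 50% in the single-dose screen, limit read from the data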;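 note: 0% = receptor plus peptide wells without compound and 100% = peptide-only wells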
Target sequence (Q92731 whole entry, looked up, the tested form may be a part): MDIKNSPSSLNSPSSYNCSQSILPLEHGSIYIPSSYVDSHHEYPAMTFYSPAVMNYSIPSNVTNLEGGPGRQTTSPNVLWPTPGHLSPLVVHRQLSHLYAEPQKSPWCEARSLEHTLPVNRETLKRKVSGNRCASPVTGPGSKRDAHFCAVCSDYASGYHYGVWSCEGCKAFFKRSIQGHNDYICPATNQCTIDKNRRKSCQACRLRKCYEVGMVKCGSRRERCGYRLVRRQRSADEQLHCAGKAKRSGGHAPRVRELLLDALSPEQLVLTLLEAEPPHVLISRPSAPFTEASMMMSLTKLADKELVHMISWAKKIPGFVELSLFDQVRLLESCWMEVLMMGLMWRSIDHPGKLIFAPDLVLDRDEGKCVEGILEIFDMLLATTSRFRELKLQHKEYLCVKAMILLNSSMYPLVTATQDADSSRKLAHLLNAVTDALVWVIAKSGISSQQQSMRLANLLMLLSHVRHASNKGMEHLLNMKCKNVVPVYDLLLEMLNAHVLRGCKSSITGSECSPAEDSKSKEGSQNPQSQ
Fibroblast inh – blocks proliferation of human lung fibroblasts; LL 47 human lung fibroblast viability, ATP luminescence; hits give low values; viability, % at 10 µM; 1.1% of 85,000 active;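 active = viability at or below 50% in the single dose screen; inactive = viability above 50%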;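 note: compound exposure lasted 72 h before the ATP readout; 100% = median luminescence of untreated cell-only wells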
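material = human LL 47 lung fibroblast cells | dosing = compounds added from tenfold dosing solution, 0.1% DMSO final | timing = overnight cell rest, 72 h compound treatment at 37 °C | measured by = CellTiter-Glo luminescence measuring cellular ATP | evaluation = % viability versus median cells-only luminescence | control set = cell-only wells, no compound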
ERa coact inh – blocks coactivator binding to human estrogen receptor alpha | inhibition, % at 25.6 µM | 1.7% of 86,000 active | TR-FRET ER-alpha LBD / SRC-1 peptide, estradiol-bound | P03372; in the data active = inhibition above about 50%;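 note: 0% = receptor plus peptide control and 100% = peptide only without receptor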
ERa coact pot – ER-alpha (human) coactivator binding potentiation | P03372 | TR-FRET ERalpha-LBD/SRC-Cy5 coactivator binding, 2 h; 100 = basal binding, no effect | 1.3% of 86,000 active | coactivator binding (% of control), % at 25.6 µM; in the data active = activity above about 200%;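 note: binding measured in presence of low estradiol as agonist stimulus; 0% = peptide alone without receptor and 100% = receptor with peptide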
H69AR growth 86K – blocks growth of human H69AR lung tumor cells. H69AR lung tumor viability, ATP luminescence, 72 h; hits give low values. viability, % at 10 µM. 6% of 85,000 active. AID 598;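 active = viability at or below 40%; inactive = viability above 40%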;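 note: multidrug resistant small cell line overexpressing MRP-1 efflux transporter; 100% = mean luminescence of untreated control wells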
HUVEC prolif 384 – inhibitors of human endothelial cell proliferation. HUVEC proliferation, CellTiter-Glo luminescence, 72 h; hits give low values. viability, % at 10 µM (by protocol). 1.1% of 86,000 active. AID 648;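 active = viability at or below 30%; inactive = viability above 30%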;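 note: 100% = median luminescence of DMSO-only cell control wells on each plate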
Numbers without * were called inactive; [ ] = remark or other dose.

What do the screens show for `O=C(c1cc2ncc(Br)cn2n1)N1CCN(C(=O)c2ccco2)CC1`?
ERb coact inh: 52*; Fibroblast inh: 103; ERa coact inh: 61*; ERa coact pot: 46; HUVEC prolif 384: 106

How did CC(C)c1nnc(NC(=O)CCS(=O)(=O)c2nc(-c3cccs3)cc(C(F)(F)F)n2)s1 do in these assays?
ERb coact inh: -5; Fibroblast inh: 85; ERa coact inh: -4; ERa coact pot: 109; H69AR growth 86K: 1.1*; HUVEC prolif 384: 16*

What do the screens show for `Nc1nc(-c2ccco2)c(-c2ccco2)s1`?
ERb coact inh: 54*; ERa coact inh: 35; ERa coact pot: 63; H69AR growth 86K: 97; HUVEC prolif 384: 88

How did Cn1c(C(=O)NC2CCCCCC2)cc2c(=O)n(C)c3ccccc3c21 do in these assays?
ERb coact inh: 28; Fibroblast inh: 93; ERa coact inh: 23; ERa coact pot: 223*[fluorescence artefact?]; H69AR growth 86K: 12*; HUVEC prolif 384: 60

What do the screens show for `CC(C)c1ccc(C(=O)CSc2n[nH]c(-c3ccncc3)n2)cc1`?
ERb coact inh: -1; Fibroblast inh: 101; ERa coact inh: 4; ERa coact pot: 82; H69AR growth 86K: 31*; HUVEC prolif 384: 98

Results for c1coc(-c2ncc[nH]2)c1 ?
ERb coact inh: -7; Fibroblast inh: 103; ERa coact inh: -14; ERa coact pot: 119; H69AR growth 86K: 94; HUVEC prolif 384: 99

What do the screens show for `CCOC(=O)c1cccc2c1-c1ccccc1/C2=N/O`?
ERb coact inh: 2; Fibroblast inh: 89; ERa coact inh: 6; ERa coact pot: 45; H69AR growth 86K: 28*; HUVEC prolif 384: 14*

How did Clc1ccc2c(c1)C(N1CCNCC1)Cc1ccccc1S2 (configuration not stated) do in these assays?
ERb coact inh: -10; Fibroblast inh: 2.4*; ERa coact inh: 0; ERa coact pot: 66; H69AR growth 86K: 2.0*; HUVEC prolif 384: 2.3*

What do the screens show for `CCOC(=O)CCNCC1COc2ccccc2O1` (configuration not stated)?
ERb coact inh: 4; Fibroblast inh: 105; ERa coact inh: 3; ERa coact pot: 87; HUVEC prolif 384: 94

How did O=C(c1ccco1)N1CCN(c2ncnc3scc(-c4cccs4)c23)CC1 do in these assays?
ERb coact inh: -3; Fibroblast inh: 88; ERa coact inh: 3; ERa coact pot: 87; H69AR growth 86K: 43; HUVEC prolif 384: 69

Results for Cc1cccc(-c2nnc3n2N=C(c2ccccc2)CS3)c1 ?
ERb coact inh: -10; Fibroblast inh: 91; ERa coact inh: 2; ERa coact pot: 122; H69AR growth 86K: 36*; HUVEC prolif 384: 97

How did CCCCC(=O)Nc1cccc(-c2nnc(-c3ccccc3)o2)c1 do in these assays?
ERb coact inh: 2; Fibroblast inh: 105; ERa coact inh: 25; ERa coact pot: 108; H69AR growth 86K: 60; HUVEC prolif 384: 71

Results for COc1ccc(-c2nc3c(Br)c(N)c(Br)cc3o2)cc1 ?
ERb coact inh: 7; Fibroblast inh: 80; ERa coact inh: 27; ERa coact pot: 103; H69AR growth 86K: 29*; HUVEC prolif 384: 60

Results for Cn1c(NC(=O)COc2ccccc2)cc(=O)n(C)c1=O ?
ERb coact inh: 2; Fibroblast inh: 100; ERa coact inh: 4; ERa coact pot: 79; H69AR growth 86K: 97; HUVEC prolif 384: 100

What do the screens show for `CCOC(=O)c1cnc2c(C)cccc2c1NCc1ccco1`?
ERb coact inh: 6; Fibroblast inh: 99; ERa coact inh: -1; ERa coact pot: 76; H69AR growth 86K: 75; HUVEC prolif 384: 77

What do the screens show for `CC1(C)Cc2c(sc3c2c2ncnn2c2nnc(SCC(=O)NCc4ccco4)n32)CO1`?
ERb coact inh: 74*[fluorescence artefact?]; Fibroblast inh: 99; ERa coact inh: -2; ERa coact pot: 116; H69AR growth 86K: 50; HUVEC prolif 384: 90
